Source: ChEMBL document CHEMBL1157729, “Structure-activity relationship and mechanism of action studies of manzamine analogues for the control of neuroinflammation and cerebral infections” (J Med Chem, 2010)
Converted amounts (≈) assume the structure as drawn.

Key:
Plasmodium falciparum [1] = experiment: Antiplasmodial activity against chloroquine-sensitive Plasmodium falciparum D6 after 72 hrs by LDH assay; format: functional, organism-based; conditions: Plasmodium falciparum, D6, 72 h; read-out: IC50
Plasmodium falciparum [2] = experiment: Antiplasmodial activity against chloroquine-resistant Plasmodium falciparum W2 after 72 hrs by LDH assay; format: functional, organism-based; conditions: Plasmodium falciparum, W2, 72 h; read-out: IC50
Vero = experiment: Cytotoxicity against african green monkey Vero cells after 48 hrs by neutral red assay; format: cell-based; conditions: chlorocebus sabaeus
In short: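 Vero cells seeded at 25,000/well and grown 24 h, then exposed to serially diluted samples for 48 h. Viable cells measured by neutral red assay, with doxorubicin as positive control. IC50 taken from dose-response curves.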

[3] = system: Mycobacterium tuberculosis; experiment: Antimycobacterial activity against Mycobacterium tuberculosis H37Rv; format: functional, organism-based
Candida albicans = experiment: Antifungal activity against Candida albicans ATCC 90028; format: functional, organism-based
In short: (§1)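 Broth microdilution per modified CLSI method; samples serially diluted in 20% DMSO/saline, tested in duplicate; inocula set by OD630 of suspensions in incubation broth; growth read at 630 nm before and after incubation; amphotericin B drug control.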

Cryptococcus neoformans = experiment: Antifungal activity against Cryptococcus neoformans ATCC 90113; format: functional, organism-based; in short: as §1
[4] = system: Mycobacterium intracellulare; experiment: Antimycobacterial activity against Mycobacterium intracellular ATCC 23068; format: functional, organism-based
In short: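 Modified Franzblau method; samples serially diluted in 20% DMSO/saline, tested in duplicate; inoculum set by OD630; fluorescence read at 544ex/590em before and after incubation; ciprofloxacin drug control.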

[5] = Antineuroinflammatory activity in LPS-stimulated rat neonatal microglia assessed as inhibition of PMA-induced superoxide anion production preincubated 15 mins prior to PMA challenge measured after 70 mins; format: functional, cell-based
[6] = Antineuroinflammatory activity in LPS-stimulated rat neonatal microglia assessed as inhibition of PMA-induced TXB2 production preincubated 15 mins prior to PMA challenge measured after 70 mins; format: functional, cell-based
[7] = Antineuroinflammatory activity in LPS-stimulated rat neonatal microglia assessed as drug level causing 50% PMA-induced LDH release preincubated 15 mins prior to PMA challenge measured after 70 mins; format: functional
In short: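 Neonatal rat microglia (2 × 10^5/well) primed with E. coli LPS 0.3 ng/mL for 17 h at 35.9 °C, washed with HBSS, given compound (0.01–10 μM) or DMSO 15 min, then PMA 1 μM; LDH read spectrophotometrically after 70 min; LDH50 relative to Triton X-100 (0.1%) release; duplicates.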

[8] = system: Mycobacterium intracellulare; experiment: Ratio of IC50 for drug to ciprofloxacin against Mycobacterium intracellular ATCC 23068; format: functional

Q: With `COc1ccc2[nH]c3c(c2c1)CCNC3C1=C[C@@]2(O)CC/C=C\CCCCN3CC[C@@H]1[C@]1(C[C@@H]4/C=C\CCCCN4[C@H]12)C3` (some centres undefined) as the molecule, how does the IC50 (Plasmodium falciparum [1]) read?
A: 0.057 µg/mL (≈ 0.0978 µM)

Q: What about the IC50 (Plasmodium falciparum [2]) of the same molecule?
A: 0.064 µg/mL (≈ 0.11 µM)

Q: What about the IC50 (Vero) of the same molecule?
A: 0.2 µg/mL (≈ 0.343 µM)

Q: And the MIC [3]?
A: > 64 µg/mL

Q: What about the IC50 (Candida albicans) of the same molecule?
A: > 20 µg/mL

Q: What about the IC50 (Cryptococcus neoformans) of the same molecule?
A: 2 µg/mL (≈ 3.43 µM)

Q: And the IC50 [4]?
A: 0.2 µg/mL (≈ 0.343 µM)

Q: And the IC50 [5]?
A: 2200 nM

Q: And the IC50 [6]?
A: 1650 nM

Q: What about the Activity [7] of the same molecule?
A: 3 µM

Q: For `COC(=O)c1cc2c([nH]c3ccccc32)c(C2=C[C@@]3(O)CC/C=C\CCCCN4CC[C@@H]2[C@]2(C[C@@H]5/C=C\CCCCN5[C@H]23)C4)n1`, which IC50 (Plasmodium falciparum [1]) is on record?
A: 0.011 µg/mL (≈ 0.0181 µM)

Q: And the IC50 (Plasmodium falciparum [2])?
A: 0.015 µg/mL (≈ 0.0247 µM)

Q: And the IC50 (Vero)?
A: 0.2 µg/mL (≈ 0.33 µM)

Q: And the MIC [3]?
A: > 64 µg/mL

Q: And the IC50 (Candida albicans)?
A: 20 µg/mL (≈ 33 µM)

Q: And the IC50 (Cryptococcus neoformans)?
A: 2 µg/mL (≈ 3.3 µM)

Q: And the IC50 [4]?
A: < 0.02 µg/mL

Q: And the IC50 [5]?
A: 30 nM

Q: What about the IC50 [6] of the same molecule?
A: 110 nM

Q: And the Activity [7]?
A: >10 µM

Q: And the “Ratio IC50” value [8]?
A: 5

Q: With `COC(=O)C1Cc2c([nH]c3ccccc23)C(C2=C[C@@]3(O)CC/C=C\CCCCN4CC[C@@H]2[C@]2(C[C@@H]5/C=C\CCCCN5[C@H]23)C4)N1` (some centres undefined) as the molecule, how does the IC50 (Plasmodium falciparum [1]) read?
A: 0.1 µg/mL (≈ 0.164 µM)

Q: And the IC50 (Plasmodium falciparum [2])?
A: 0.17 µg/mL (≈ 0.278 µM)

Q: And the IC50 (Vero)?
A: 1 µg/mL (≈ 1.64 µM)

Q: What about the MIC [3] of the same molecule?
A: > 64 µg/mL

Q: And the IC50 (Candida albicans)?
A: > 20 µg/mL

Q: And the IC50 (Cryptococcus neoformans)?
A: 3.5 µg/mL (≈ 5.73 µM)

Q: And the IC50 [4]?
A: 0.06 µg/mL (≈ 0.0982 µM)

Q: And the IC50 [5]?
A: 8600 nM

Q: And the IC50 [6]?
A: 4900 nM

Q: And the Activity [7]?
A: 5 µM

Q: And the “Ratio IC50” value [8]?
A: 5

Q: With `COc1ccc2[nH]c3c(C4=C[C@@]5(O)CC/C=C\CCCCN6CC[C@@H]4[C@]4(C[C@@H]7/C=C\CCCCN7[C@H]45)C6)nccc3c2c1` [6-METHOXYMANZAMINE A] as the molecule, how does the IC50 (Plasmodium falciparum [1]) read?
A: 0.028 µg/mL (≈ 0.0484 µM)

Q: What about the IC50 (Plasmodium falciparum [2]) of the same molecule?
A: 0.058 µg/mL (≈ 0.1 µM)

Q: And the IC50 (Vero)?
A: 0.5 µg/mL (≈ 0.864 µM)

Q: And the MIC [3]?
A: > 64 µg/mL

Q: What about the IC50 (Candida albicans) of the same molecule?
A: 5 µg/mL (≈ 8.64 µM)

Q: And the IC50 (Cryptococcus neoformans)?
A: 3 µg/mL (≈ 5.18 µM)

Q: And the IC50 [4]?
A: 0.8 µg/mL (≈ 1.38 µM)

Q: And the IC50 [5]?
A: 100 nM

Q: And the IC50 [6]?
A: 110 nM

Q: And the Activity [7]?
A: >10 µM

Q: For `O=[N+]([O-])c1ccc2[nH]c3c(C4=C[C@@]5(O)CC/C=C\CCCCN6CC[C@@H]4[C@]4(C[C@@H]7/C=C\CCCCN7[C@H]45)C6)nccc3c2c1` [6-NITROMANZAMINE A], which IC50 (Plasmodium falciparum [1]) is on record?
A: 0.018 µg/mL (≈ 0.0303 µM)

Q: What about the IC50 (Plasmodium falciparum [2]) of the same molecule?
A: 0.028 µg/mL (≈ 0.0472 µM)

Q: What about the IC50 (Vero) of the same molecule?
A: 270 µg/mL (≈ 455 µM)

Q: What about the MIC [3] of the same molecule?
A: 1.6 µg/mL (≈ 2.69 µM)

Q: And the IC50 (Candida albicans)?
A: > 20 µg/mL

Q: What about the IC50 (Cryptococcus neoformans) of the same molecule?
A: 2.5 µg/mL (≈ 4.21 µM)

Q: What about the IC50 [4] of the same molecule?
A: 0.15 µg/mL (≈ 0.253 µM)

Q: With `CCCCn1c2ccccc2c2ccnc(C3=C[C@@]4(O)CC/C=C\CCCCN5CC[C@@H]3[C@]3(C[C@@H]6/C=C\CCCCN6[C@H]34)C5)c21` [9-N-BUTYLMANZAMINE A] as the molecule, how does the IC50 (Plasmodium falciparum [1]) read?
A: 0.33 µg/mL (≈ 0.546 µM)

Q: What about the IC50 (Plasmodium falciparum [2]) of the same molecule?
A: 1.3 µg/mL (≈ 2.15 µM)

Q: What about the IC50 (Vero) of the same molecule?
A: 2 µg/mL (≈ 3.31 µM)

Q: What about the MIC [3] of the same molecule?
A: 128 µg/mL (≈ 212 µM)

Q: And the IC50 (Candida albicans)?
A: > 20 µg/mL

Q: What about the IC50 (Cryptococcus neoformans) of the same molecule?
A: > 20 µg/mL

Q: And the IC50 [4]?
A: > 20 µg/mL

Q: What about the IC50 [5] of the same molecule?
A: 120 nM

Q: What about the IC50 [6] of the same molecule?
A: 400 nM

Q: And the Activity [7]?
A: >10 µM

Q: What does the source list for `CCn1c2ccccc2c2ccnc(C3=C[C@@]4(O)CC/C=C\CCCCN5CC[C@@H]3[C@]3(C[C@@H]6/C=C\CCCCN6[C@H]34)C5)c21` [9-N-ETHYLMANZAMINE A]?
A: IC50 (Plasmodium falciparum [1]): 0.14 µg/mL (≈ 0.243 µM); IC50 (Plasmodium falciparum [2]): 0.47 µg/mL (≈ 0.815 µM); IC50 (Vero): 1.5 µg/mL (≈ 2.6 µM); MIC [3]: > 128 µg/mL; IC50 (Candida albicans): 20 µg/mL (≈ 34.7 µM); IC50 (Cryptococcus neoformans): 10 µg/mL (≈ 17.3 µM); IC50 [4]: 0.5 µg/mL (≈ 0.867 µM); IC50 [5]: 9700 nM; IC50 [6]: > 10000 nM; Activity [7]: >10 µM
